Test results published in ChEMBL document CHEMBL1914408, “Synthesis and biological evaluation of hydroxylated 3-phenylcoumarins as antioxidants and antiproliferative agents” (Bioorg Med Chem Lett, 2011).
The source made the active and inactive calls. The calls are words filed in the database; no cut-off is given here.

Tests used:
[1] = Antioxidant activity assessed as protection against […]-induced pBR322 DNA strand breakage at 20 uM after 1 hr using ethidium bromide staining by agarose gel electrophoresis analysis; type: functional
Method in brief: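 Supercoiled plasmid pBR322 DNA (100 ng/25 µl) incubated with 10 mM AAPH plus 20 µM test compound in 10 mM PBS, pH 7.4, 37 °C, 1 h; strand breakage (supercoiled vs open circular/linear forms) read by agarose gel electrophoresis. Controls: DNA alone (native) and DNA with AAPH.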

[2] = test system: HL-60; assay: Antiproliferative activity against human HL60 cells after 48 hrs by MTT assay; type: functional, cell-based; conditions: HL-60, 48 h
Method in brief: (§1)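 MTT proliferation assay in HL-60 and A549 cells; IC50 taken as concentration giving 50% inhibition of cell proliferation, reported as mean ± SD of three determinations.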

[3] = test system: A549; assay: Antiproliferative activity against human A549 cells after 72 hrs by MTT assay; type: functional, cell-based; conditions: A549, 72 h; method in brief: as §1
[4] = test system: HL-60; assay: Antiproliferative activity against human HL60 cells after 48 hrs by MTT assay relative to resveratrol; type: functional
[5] = test system: A549; assay: Antiproliferative activity against human A549 cells after 72 hrs by MTT assay relative to resveratrol; type: functional
[6] = test system: A549; assay: Cell cycle arrest in human A549 cells assessed as accumulation at G0/G1 phase at 20 uM after 24 hrs using propidium iodide staining by flow cytometric analysis (reference value: 70.68 %); type: functional
[7] = test system: A549; assay: Cell cycle arrest in human A549 cells assessed as accumulation at S phase at 15 uM after 24 hrs using propidium iodide staining by flow cytometric analysis (reference value: 21.16 %); type: functional
[8] = test system: A549; assay: Cell cycle arrest in human A549 cells assessed as accumulation at S phase at 20 uM after 24 hrs using propidium iodide staining by flow cytometric analysis (reference value: 21.16 %); type: functional
[9] = test system: A549; assay: Cell cycle arrest in human A549 cells assessed as accumulation at G0/G1 phase at 10 uM after 24 hrs using propidium iodide staining by flow cytometric analysis (reference value: 70.68 %); type: functional
[10] = test system: A549; assay: Cell cycle arrest in human A549 cells assessed as accumulation at G0/G1 phase at 40 uM after 24 hrs using propidium iodide staining by flow cytometric analysis (reference value: 70.68 %); type: functional
[11] = test system: A549; assay: Induction of early apoptosis in human A549 cells assessed as reduction of living cells after 24 hrs by Hoechst-33258/propodium iodide staining based fluorescence microscopy; type: functional, cell-based
Method in brief: (§2)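 A549 cells treated with culture medium or 5, 10 and 15 µM compound for 24 h, then nuclear-stained with Hoechst 33258/propidium iodide and viewed by fluorescence microscopy (200×). Living cells scored as smooth blue nuclei; early apoptotic cells as blue with bright specks of condensed chromatin. Representative of three separate experiments.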

[12] = test system: A549; assay: Cell cycle arrest in human A549 cells assessed as accumulation at S phase at 10 uM after 24 hrs using propidium iodide staining by flow cytometric analysis (reference value: 21.16 %); type: functional
[13] = test system: A549; assay: Cell cycle arrest in human A549 cells assessed as accumulation at G2/M phase at 30 uM after 24 hrs using propidium iodide staining by flow cytometric analysis (reference value: 8.16 %); type: functional
[14] = test system: A549; assay: Cell cycle arrest in human A549 cells assessed as accumulation at G2/M phase at 20 uM after 24 hrs using propidium iodide staining by flow cytometric analysis (reference value: 8.16 %); type: functional
[15] = test system: A549; assay: Induction of apoptosis in human A549 cells assessed as condensed chromatin after 24 hrs by Hoechst-33258/propodium iodide staining based fluorescence microscopy; type: functional, cell-based; method in brief: as §2
[16] = test system: A549; assay: Cell cycle arrest in human A549 cells assessed as accumulation at G2/M phase at 40 uM after 24 hrs using propidium iodide staining by flow cytometric analysis (reference value: 8.16 %); type: functional
[17] = test system: A549; assay: Cell cycle arrest in human A549 cells assessed as accumulation at S phase at 40 uM after 24 hrs using propidium iodide staining by flow cytometric analysis (reference value: 21.16 %); type: functional
[18] = test system: A549; assay: Cell cycle arrest in human A549 cells assessed as accumulation at G2/M phase at 15 uM after 24 hrs using propidium iodide staining by flow cytometric analysis (reference value: 8.16 %); type: functional
[19] = test system: A549; assay: Cell cycle arrest in human A549 cells assessed as accumulation at G2/M phase at 10 uM after 24 hrs using propidium iodide staining by flow cytometric analysis (reference value: 8.16 %); type: functional
[20] = test system: A549; assay: Cell cycle arrest in human A549 cells assessed as accumulation at G0/G1 phase at 15 uM after 24 hrs using propidium iodide staining by flow cytometric analysis (reference value: 70.68 %); type: functional
[21] = test system: A549; assay: Cell cycle arrest in human A549 cells assessed as accumulation at G0/G1 phase at 30 uM after 24 hrs using propidium iodide staining by flow cytometric analysis (reference value: 70.68 %); type: functional
[22] = test system: A549; assay: Induction of apoptosis in human A549 cells assessed as changes in cell morphology after 24 hrs by Hoechst-33258/propodium iodide staining based fluorescence microscopy; type: functional; method in brief: as §2
[23] = test system: A549; assay: Cell cycle arrest in human A549 cells assessed as accumulation at S phase at 30 uM after 24 hrs using propidium iodide staining by flow cytometric analysis (reference value: 21.16 %); type: functional

With `O=c1oc2cc(O)c(O)cc2cc1-c1ccc(O)cc1` the Activity [1] was “Active”, the IC50 [2] was 25 µM and the IC50 [3] was 42.5 µM.
Compound `O=c1oc2ccccc2cc1-c1ccc(O)cc1` has an IC50 [2] of over 200 µM and an IC50 [3] of over 200 µM.
For `COc1cc(-c2cc3ccc(O)cc3oc2=O)ccc1O`, the Activity [1] was “Active”, the IC50 [2] was 91.7 µM and the IC50 [3] was over 200 µM.
`O=c1oc2cc(O)ccc2cc1-c1cc(O)cc(O)c1` gave an IC50 [2] of 127 µM and an IC50 [3] of over 200 µM.
`O=c1oc2cc(O)ccc2cc1-c1ccc(O)c(O)c1` gave an IC50 [2] of 42.1 µM and an IC50 [3] of 85 µM.
In the case of `COc1cc(-c2cc3cc(O)c(O)cc3oc2=O)ccc1O`, the IC50 [3] is reported as 43.4 µM.
With `O=c1oc2cc(O)ccc2cc1-c1ccc(O)cc1` the Activity [1] was “Active”, the IC50 [2] was over 200 µM and the IC50 [3] was over 200 µM.
In the case of `O=c1oc2cc(O)c(O)cc2cc1-c1ccccc1`, the Activity [1] is reported as “Active”, the IC50 [2] is reported as 14 µM and the IC50 [3] is reported as 27 µM.
With `COc1cc(-c2cc3cc(OC)c(O)cc3oc2=O)ccc1O` the Activity [1] was “Active”, the IC50 [2] was 24.3 µM and the IC50 [3] was 21.4 µM.
With `COc1cc2cc(-c3ccc(O)cc3)c(=O)oc2cc1O` the Activity [1] was “inactive”, the “fold change (FC)” value [4] was 7 and the “fold change (FC)” value [5] was 16. For the same compound, the Activity [6] was 11.82%, the Activity [7] was 19.86% and the Activity [8] was 18.1%. For the same compound, the Activity [9] was 71.45%, the Activity [10] was 7.11% and the Activity [11] was “Dose-dependent effect”. The IC50 [2] was 5.2 µM, the IC50 [3] was 7.5 µM and the Activity [12] was 11.95%. For the same compound, the Activity [13] was 80.95%, the Activity [14] was 70.08% and the Activity [15] was “Dose-dependent effect”. The Activity [16] was 84.03%, the Activity [17] was 8.86% and the Activity [18] was 40.65%. The Activity [19] was 16.6%, the Activity [20] was 34.49% and the Activity [21] was 9.62%. For the same compound, the Activity [22] was “Dose-dependent effect” and the Activity [23] was 9.43%.
In the case of `COc1cc2cc(-c3ccc(O)cc3)c(=O)oc2c(OC)c1O`, the Activity [1] is reported as “Active”, the IC50 [2] is reported as 25.1 µM and the IC50 [3] is reported as 45.8 µM.
`Oc1ccc(/C=C/c2cc(O)cc(O)c2)cc1` [RESVERATROL] gave an IC50 [3] of 120 µM.
In the case of `O=c1oc2cc(O)ccc2cc1-c1ccccc1`, the IC50 [2] is reported as over 200 µM and the IC50 [3] is reported as over 200 µM.
For `COc1cc2cc(-c3cc(OC)c(OC)c(OC)c3)c(=O)oc2c(OC)c1O`, the Activity [1] was “Active”, the IC50 [2] was 72.2 µM and the IC50 [3] was over 200 µM.
With `O=c1oc2cc(O)c(O)cc2cc1-c1ccc(O)c(O)c1` the Activity [1] was “Active”, the IC50 [2] was 22.1 µM and the IC50 [3] was 48.8 µM.
